Measurements taken from ChEMBL document CHEMBL5143666, “Insights into the anticancer activity of chiral alkylidene-β-lactams and alkylidene-γ-lactams: Synthesis and biological investigation” (Bioorg Med Chem, 2022).
Activity calls are given as the source filed them. No cut-off for these calls is given here.

What was measured:
A-375 [1] = assay: Cytotoxicity against human A375 cells after 48 hrs by MTT assay; format: functional, cell-based; settings: A-375, 48 h
Outline: (§1)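 Cells seeded at 1×10^5 per well, attached overnight, then exposed to serial dilutions from 10 mM DMSO stocks (vehicle control 1% DMSO) for 48 or 72 h; triplicate wells. MTT 0.5 mg/mL, 4 h at 37 °C; formazan dissolved in acid isopropanol, absorbance read. IC50 from sigmoidal variable-slope fit of % metabolic activity vs log concentration; ≥2 independent experiments.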

OE19 [2] = assay: Cytotoxicity against human OE19 cells after 48 hrs by MTT assay; format: functional, cell-based; settings: OE19, 48 h; outline: as §1
HT-1080 = assay: Cytotoxicity against human HT-1080 cells after 48 hrs by MTT assay; format: functional, cell-based; settings: HT-1080, 48 h; outline: as §1
A-375 [3] = assay: Induction of cell cycle arrest in human A375 assessed as number of cells at G1 phase at 10 uM after 48 hrs by flow cytometry (reference value: 83.5 +/- 1.87 %); format: functional
A-375 [4] = assay: Induction of cell cycle arrest in human A375 assessed as number of cells at S phase at 10 uM after 48 hrs by flow cytometry (reference value: 11.33 +/- 1.86 %)
A-375 [5] = assay: Induction of apoptosis in human A375 cells assessed as viable cells at 10 uM after 48 hrs by annexin-v and PI staining based flow cytometry analysis (reference value: 93.63 +/- 1.37%); format: functional; settings: read-out: Activity
NCI-H1299 = assay: Cytotoxicity against human H1299 cells after 48 hrs by MTT assay; format: functional, cell-based; settings: NCI-H1299, 48 h; outline: as §1
[6] = molecular target: Matrix metalloproteinase-9 (Homo sapiens) (UniProt P14780); assay: Inhibition of MMP9 in human HT-1080 cells at 10 uM by gelatin zymography; format: cell-based
Sequence of Matrix metalloproteinase-9 (Homo sapiens) (P14780 whole entry): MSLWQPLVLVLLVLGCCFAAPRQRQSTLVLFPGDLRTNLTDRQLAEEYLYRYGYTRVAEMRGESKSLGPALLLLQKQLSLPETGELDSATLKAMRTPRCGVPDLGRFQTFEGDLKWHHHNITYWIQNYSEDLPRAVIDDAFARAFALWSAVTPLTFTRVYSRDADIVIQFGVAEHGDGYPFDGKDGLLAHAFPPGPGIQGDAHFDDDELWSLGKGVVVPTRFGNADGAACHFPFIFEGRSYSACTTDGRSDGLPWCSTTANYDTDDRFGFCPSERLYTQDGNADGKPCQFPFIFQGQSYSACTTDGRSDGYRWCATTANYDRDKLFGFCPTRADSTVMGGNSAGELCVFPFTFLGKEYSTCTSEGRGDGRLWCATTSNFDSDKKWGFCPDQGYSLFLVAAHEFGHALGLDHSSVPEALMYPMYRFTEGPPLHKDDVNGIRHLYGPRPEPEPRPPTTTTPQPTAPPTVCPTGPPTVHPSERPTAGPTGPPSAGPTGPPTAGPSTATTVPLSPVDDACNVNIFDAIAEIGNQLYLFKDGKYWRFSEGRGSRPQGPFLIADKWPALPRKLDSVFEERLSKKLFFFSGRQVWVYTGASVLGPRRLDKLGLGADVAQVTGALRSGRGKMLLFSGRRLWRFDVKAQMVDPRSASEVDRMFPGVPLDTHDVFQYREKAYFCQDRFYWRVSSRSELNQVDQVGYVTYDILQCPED

A-375 [7] = assay: Induction of cell cycle arrest in human A375 assessed as number of cells at G2/M phase at 5 uM after 48 hrs by flow cytometry (reference value: 5.17 +/- 0.75 %); format: functional
OE19 [8] = assay: Cytotoxicity against human OE19 cells after 72 hrs by MTT assay; format: functional, cell-based; settings: OE19, 72 h; outline: as §1
A-375 [9] = assay: Induction of apoptosis in human A375 assessed as formation of bleb at 5 to 10 uM after 48 hrs by May-Grunwald- Giemsa staining based optical microscopic analysis; format: functional, cell-based; settings: dose 5-10 µM
Outline: (§2)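 A375 cells exposed to 5 or 10 μM for 48 h, stained with May-Grünwald Giemsa and examined by optical microscopy at 50x. Representative images taken at random for each condition.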

A-375 [10] = assay: Induction of apoptosis in human A375 assessed as loss of cell integrity at 5 to 10 uM after 48 hrs by May-Grunwald- Giemsa staining based optical microscopic analysis; format: functional; settings: dose 5-10 µM; outline: as §2
A-375 [11] = assay: Induction of apoptosis in human A375 cells assessed as necrotic cells at 10 uM after 48 hrs by annexin-v and PI staining based flow cytometry analysis (reference value: 1.17 +/- 0.41%); format: functional
A-375 [12] = assay: Induction of apoptosis in human A375 cells assessed as late apoptotic cells at 10 uM after 48 hrs by annexin-v and PI staining based flow cytometry analysis (reference value: 1.83 +/- 0.41%); format: functional
A-375 [13] = assay: Effect on reactive oxygen production in human A375 cells assessed as decrease in peroxide level at 10 uM after 48 hrs by DCFH2-DA staining based spectrophotometry; format: functional, cell-based
Outline: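 A375 cells (5×10^5) attached overnight, exposed at 5 or 10 μM for 8 or 48 h. Intracellular peroxides measured with 5 μM DCFH2-DA, 45 min at 37 °C in the dark; after washing, fluorescence read at ex 485 / em 528 nm. Mean ± SD of two independent experiments in duplicate.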

A-375 [14] = assay: Induction of cell cycle arrest in human A375 assessed as number of cells at G1 phase at 5 uM after 48 hrs by flow cytometry (reference value: 83.5 +/- 1.87 %); format: functional
A-375 [15] = assay: Induction of cell cycle arrest in human A375 assessed as number of cells at G2/M phase at 10 uM after 48 hrs by flow cytometry (reference value: 5.17 +/- 0.75 %); format: functional
A-375 [16] = assay: Induction of cell cycle arrest in human A375 assessed as number of cells at S phase at 5 uM after 48 hrs by flow cytometry (reference value: 11.33 +/- 1.86 %); format: functional

| Structure (SMILES) | IC50 (A-375 [1]) [µM] | IC50 (OE19 [2]) [µM] | IC50 (HT-1080) [µM] | IC50 (NCI-H1299) [µM] | inhibition [6] | also measured |
| --- | --- | --- | --- | --- | --- | --- |
| CC1(C)S[C@@H]2/C(=C\C(=O)c3ccc([N+](=O)[O-])cc3)C(=O)N2[C@H]1C(=O)OC(c1ccccc1)c1ccccc1 | 50.3 | 44.1 |  |  |  |  |
| CC1(C)S[C@@H]2/C(=C\C(=O)OCc3ccccc3)C(=O)N2[C@H]1C(=O)OC(c1ccccc1)c1ccccc1 | 7.1 | 8.2 | 11.7 | 9.4 | Active | Activity (A-375 [3]): 58.33%; Activity (A-375 [4]): 29.67%; viability at 10 µM (A-375 [5]): 56.2%; Activity (A-375 [7]): 8.75%; IC50 (OE19 [8]): 4.6 µM; Activity (A-375 [9]): Active; Activity (A-375 [10]): Active; Activity (A-375 [11]): 24%; Activity (A-375 [12]): 13%; Activity (A-375 [13]): Active; Activity (A-375 [14]): 71.25%; Activity (A-375 [15]): 12%; Activity (A-375 [16]): 19.5% |
| CC1(C)S[C@@H]2/C(=C\C(=O)c3cc(C(F)(F)F)cc(C(F)(F)F)c3)C(=O)N2[C@H]1C(=O)OC(c1ccccc1)c1ccccc1 | 39.2 | 48.5 |  |  |  |  |
| CC(=O)/C=C1/C(=O)N2[C@@H]1SC(C)(C)[C@@H]2C(=O)OC(c1ccccc1)c1ccccc1 | 63 | 51.9 | 20.8 | 24.2 |  |  |
| CC1(C)S[C@@H]2/C(=C\C(=O)OC(c3ccccc3)c3ccccc3)C(=O)N2[C@H]1C(=O)OC(c1ccccc1)c1ccccc1 | 9.1 | 21.6 | 15.2 | 22.4 | Active | Activity (A-375 [3]): 67.67%; Activity (A-375 [4]): 15.33%; viability at 10 µM (A-375 [5]): 73.5%; Activity (A-375 [11]): 14.75%; Activity (A-375 [12]): 7.75%; Activity (A-375 [13]): Active; Activity (A-375 [15]): 13% |
| CC1(C)S[C@@H]2/C(=C\C(=O)c3ccc(Br)cc3)C(=O)N2[C@H]1C(=O)OC(c1ccccc1)c1ccccc1 | 29.7 | 13.8 |  |  |  |  |
| CC1(C)S[C@@H]2/C(=C\C(=O)c3cc(F)cc(F)c3)C(=O)N2[C@H]1C(=O)OC(c1ccccc1)c1ccccc1 | 19.1 | 17.6 |  |  |  |  |
| CC1(C)[C@H](C(=O)OC(c2ccccc2)c2ccccc2)N2C(=O)/C(=C/C(=O)c3ccccc3)[C@H]2[S+]1[O-] (some centres undefined) | 4.5 | 23.7 | 65.5 | 92.4 |  | viability at 10 µM (A-375 [5]): 89.2%; Activity (A-375 [11]): 3%; Activity (A-375 [12]): 4.17% |
| COC(=O)/C=C1\C[C@H]2SC(C)(C)[C@H](C(=O)OC(c3ccccc3)c3ccccc3)N2C1=O | > 100 | 99.7 |  |  | 52.9% |  |
| CC1(C)[C@H](C(=O)OC(c2ccccc2)c2ccccc2)N2C(=O)/C(=C/C(=O)c3ccc([N+](=O)[O-])cc3)[C@H]2S1(=O)=O | 76.7 | 95.5 |  |  |  |  |
| CC1(C)S[C@@H]2/C(=C\C(=O)c3ccc4ccccc4c3)C(=O)N2[C@H]1C(=O)OC(c1ccccc1)c1ccccc1 | 36.5 | 19.5 |  |  |  |  |
| CC1(C)[C@H](C(=O)OC(c2ccccc2)c2ccccc2)N2C(=O)/C(=C/C(=O)c3ccccc3)[C@H]2S1(=O)=O | 17.5 | 53.1 | 19.5 | 50.1 |  |  |
| CC1(C)[C@H](C(=O)OC(c2ccccc2)c2ccccc2)N2C(=O)/C(=C/C(=O)c3ccc([N+](=O)[O-])cc3)[C@H]2[S+]1[O-] (some centres undefined) | 48.2 | 92.4 |  |  |  |  |
| CCOC(=O)/C=C1/C(=O)N2[C@@H]1SC(C)(C)[C@@H]2C(=O)OC(c1ccccc1)c1ccccc1 | 7 | 11.2 | 25.1 | 15 | Active | Activity (A-375 [3]): 61.65%; Activity (A-375 [4]): 25.75%; viability at 10 µM (A-375 [5]): 63%; IC50 (OE19 [8]): 5.3 µM; Activity (A-375 [11]): 20.8%; Activity (A-375 [12]): 11.5%; Activity (A-375 [13]): Active; Activity (A-375 [15]): 12.5% |
| CC1(C)S[C@@H]2/C(=C\C(=O)c3ccccc3)C(=O)N2[C@H]1C(=O)OC(c1ccccc1)c1ccccc1 | 22.8 | 12.8 | 21.1 | 39 | Active | IC50 (OE19 [8]): 8.6 µM |
| CC1(C)S[C@@H]2C/C(=C\C(=O)c3ccccc3)C(=O)N2[C@H]1C(=O)OC(c1ccccc1)c1ccccc1 | > 100 | 73.3 |  |  | 61.4% |  |
| CC(=O)/C=C1\C[C@H]2SC(C)(C)[C@H](C(=O)OC(c3ccccc3)c3ccccc3)N2C1=O | > 100 | > 100 | > 100 | > 100 |  |  |
| CC1(C)S[C@@H]2/C(=C\C(=O)c3ccc(Cl)cc3)C(=O)N2[C@H]1C(=O)OC(c1ccccc1)c1ccccc1 | 48.6 | 14.6 |  |  |  |  |
| CC1(C)S[C@@H]2/C(=C\C(=O)c3ccc(C(F)(F)F)cc3)C(=O)N2[C@H]1C(=O)OC(c1ccccc1)c1ccccc1 | 26.7 | 15.6 |  |  |  |  |
| CC1(C)S[C@@H]2/C(=C\C(=O)c3ccc(F)cc3)C(=O)N2[C@H]1C(=O)OC(c1ccccc1)c1ccccc1 | 17.8 | 12.1 | 11.2 | 25.2 | Active | IC50 (OE19 [8]): 10.7 µM |
| COC(=O)/C=C1/C(=O)N2[C@@H]1SC(C)(C)[C@@H]2C(=O)OC(c1ccccc1)c1ccccc1 | 24.6 | 20.2 |  |  |  |  |
| CC1(C)S[C@@H]2/C(=C\C(=O)c3ccco3)C(=O)N2[C@H]1C(=O)OC(c1ccccc1)c1ccccc1 | 26 | 54.3 | 45.5 | 61.5 |  |  |
